Published values gathered from unrelated publications.
Compare with care: the assays were run in different laboratories. ≈ marks a conversion by molar mass, not a printed value.

CCOC(=O)C1=C(CN2CCC(C(=O)Nc3cccc(B4OC(C)(C)C(C)(C)O4)c3)C2)NC(c2nccs2)=NC1c1ccc(F)cc1Br (stereo not drawn) — EC50 (Hepatitis B virus; viral replication, inhibitor, qPCR; HepDES19; 72 h): 0.87 µM
Cc1ccc(N=Nc2c(N)nn3c(-c4ccc(Cl)cc4Cl)cc(-c4ccc(OCc5ccccc5)cc4)nc23)cc1 — MFC (Saccharomyces cerevisiae; microbial killing, broth dilution; ATCC9763): 125 µg/mL (≈ 216 µM)
CCOC(=O)C1=C(CN2CCCC2C(=O)Nc2ccc(B3OC(C)(C)C(C)(C)O3)cc2)NC(c2nccs2)=NC1c1ccc(F)cc1Br (stereo not drawn) — EC50 (Hepatitis B virus; viral replication, inhibitor, qPCR; HepDES19; 72 h): 0.37 µM
CNC(=S)NN=Cc1ccc(C)cc1 — IC50 (Leishmania tropica; parasite growth; J774.A1; 72 h, intracellular, amastigote): 452 µM
COc1ccc(N=Nc2c(N)nn3c(-c4ccco4)cc(-c4ccc(OCc5ccccc5)cc4)nc23)cc1 — MIC (Saccharomyces cerevisiae; microbial growth, broth dilution; ATCC9763): 62.5 µg/mL (≈ 121 µM)
S=C(NN=Cc1ccc(Br)cc1)Nc1cccnc1 — IC50 (Leishmania tropica; parasite growth; J774.A1; 72 h, intracellular, amastigote): 475 µM
COc1ccc(C2Oc3ccccc3C=C2[N+](=O)[O-])cc1 (stereo not drawn) — IC50 (Leishmania tropica; parasite growth; THP-1; 72 h, intracellular, amastigote): 150 µg/mL
Fc1ccc(C=NNC(=S)Nc2cccnc2)cc1 — IC50 (Leishmania tropica; parasite growth; J774.A1; 72 h, intracellular, amastigote): 201 µM
Nc1nn2c(-c3ccco3)cc(-c3ccc(OCc4ccccc4)cc3)nc2c1N=Nc1ccc(F)cc1 — MFC (Saccharomyces cerevisiae; microbial killing, broth dilution; ATCC9763): 62.5 µg/mL (≈ 124 µM)
C[C@@H]1[C@H](O)[C@@H](C)/C=C/C=C/C=C/C=C/C=C/C=C/C=C/[C@H](O[C@@H]2O[C@H](C)[C@@H](O)[C@H](N)[C@@H]2O)C[C@@H]2O[C@](O)(C[C@@H](O)C[C@@H](O)[C@H](O)CC[C@@H](O)C[C@@H](O)CC(=O)O[C@H]1C)C[C@H](O)[C@H]2C(=O)O — IC50 (Leishmania tropica; parasite growth, MTT; 72 h, promastigote): 17.9 µM
CCOC(=O)C1=C(CN2CCC[C@@H]2C(=O)Nc2ccc(B(O)O)cc2)NC(c2nccs2)=N[C@@H]1c1ccc(F)cc1Br — EC50 (Hepatitis B virus; viral replication, inhibitor, qPCR; HepDES19; 72 h): 3.93 µM
OC(Cn1cncn1)(Cn1cncn1)c1ccc(F)cc1F — MIC (Saccharomyces cerevisiae; microbial growth, broth dilution; BY4742; 48 h): 8 µg/mL (≈ 26.1 µM)
CCOC(=O)C1=C(CN2CCCC2C(=O)Nc2cccc(B3OC(C)(C)C(C)(C)O3)c2)NC(c2nccs2)=NC1c1ccc(F)cc1Br (stereo not drawn) — EC50 (Hepatitis B virus; viral replication, inhibitor, qPCR; HepDES19; 72 h): 0.37 µM
COc1ccc(N=Nc2c(N)nn3c(-c4ccc(C)cc4)cc(-c4ccc(OCc5ccccc5)cc4)nc23)cc1 — MFC (Saccharomyces cerevisiae; microbial killing, broth dilution; ATCC9763): 125 µg/mL (≈ 231 µM)
O=[N+]([O-])C1=Cc2ccccc2OC1c1ccc(OCc2ccc(F)cc2)cc1 (stereo not drawn) — IC50 (Leishmania tropica; parasite growth; THP-1; 72 h, intracellular, amastigote): 181 µg/mL
CC(=O)N1CCN(c2ccc(OCC3COC(Cn4ccnc4)(c4ccc(Cl)cc4Cl)O3)cc2)CC1 (stereo not drawn) — MIC (Saccharomyces cerevisiae; microbial growth, broth dilution; ATCC9763): 1.95 µg/mL (≈ 3.67 µM)
O=[N+]([O-])C1=Cc2ccccc2OC1c1ccc(OCc2ccc(Cl)cc2)cc1 (stereo not drawn) — IC50 (Leishmania tropica; parasite growth; THP-1; 72 h, intracellular, amastigote): 142 µg/mL
CCOC(=O)C1=C(CN2CCN(Cc3cccc(B4OC(C)(C)C(C)(C)O4)c3)CC2)NC(c2nccs2)=NC1c1ccc(F)cc1Br (stereo not drawn) — EC50 (Hepatitis B virus; viral replication, inhibitor, qPCR; HepDES19; 72 h): 1.3 µM
COc1ccc(N=Nc2c(N)nn3c(-c4ccc(Cl)cc4Cl)cc(-c4ccc(OCc5ccccc5)cc4)nc23)cc1 — MFC (Saccharomyces cerevisiae; microbial killing, broth dilution; ATCC9763): 500 µg/mL (≈ 840 µM)
O=[N+]([O-])C1=Cc2ccccc2OC1c1ccccc1Br (stereo not drawn) — IC50 (Leishmania tropica; parasite growth; THP-1; 72 h, intracellular, amastigote): 154 µg/mL
Cc1ccc(-c2cc(-c3ccc(OCc4ccccc4)cc3)nc3c(N=Nc4ccc(F)cc4)c(N)nn23)cc1 — MFC (Saccharomyces cerevisiae; microbial killing, broth dilution; ATCC9763): 125 µg/mL (≈ 236 µM)
COc1ccc(C=NNC(=S)Nc2cccnc2)cc1OC — IC50 (Leishmania tropica; parasite growth, MTT; 72 h, promastigote): > 1000 µM
CCOC(=O)C1=C(CN2CCC(C(=O)Nc3ccc(B(O)O)cc3)C2)NC(c2nccs2)=NC1c1ccc(F)cc1Br (stereo not drawn) — EC50 (Hepatitis B virus; viral replication, inhibitor, qPCR; HepDES19; 72 h): 0.5 µM
C[C@@H]1[C@H](O)[C@@H](C)/C=C/C=C/C=C/C=C/C=C/C=C/C=C/[C@H](O[C@@H]2O[C@H](C)[C@@H](O)[C@H](N)[C@@H]2O)C[C@@H]2O[C@](O)(C[C@@H](O)C[C@@H](O)[C@H](O)CC[C@@H](O)C[C@@H](O)CC(=O)O[C@H]1C)C[C@H](O)[C@H]2C(=O)O — MIC (Saccharomyces cerevisiae; microbial growth, broth dilution; BY4742; 48 h): 0.25 µg/mL (≈ 0.271 µM)
Cc1ccc(N=Nc2c(N)nn3c(-c4ccc(C)cc4)cc(-c4ccc(OCc5ccccc5)cc4)nc23)cc1 — MIC (Saccharomyces cerevisiae; microbial growth, broth dilution; ATCC9763): 62.5 µg/mL (≈ 119 µM)
CCCCN1CN(CC(=O)O)CSC1=S — IC50 (Leishmania tropica; parasite growth, MTT; 48 h, promastigote): 94.1 µM
CNC(=S)NN=Cc1ccc(Br)cc1 — IC50 (Leishmania tropica; parasite growth, MTT; 72 h, promastigote): 92.3 µM
O=[N+]([O-])C1=Cc2ccccc2OC1c1ccccc1Cl (stereo not drawn) — IC50 (Leishmania tropica; parasite growth; THP-1; 72 h, intracellular, amastigote): 164 µg/mL
CNC(=S)NN=Cc1ccc(OC)c(OC)c1 — IC50 (Leishmania tropica; parasite growth; J774.A1; 72 h, intracellular, amastigote): 454 µM
O=[N+]([O-])C1=Cc2ccccc2OC1c1cccc(Br)c1 (stereo not drawn) — IC50 (Leishmania tropica; parasite growth; THP-1; 72 h, intracellular, amastigote): 171 µg/mL
CCOC(=O)C1=C(CN2CCCC2C(=O)Nc2cccc(B(O)O)c2)NC(c2nccs2)=NC1c1ccc(F)cc1Br (stereo not drawn) — EC50 (Hepatitis B virus; viral replication, inhibitor, qPCR; HepDES19; 72 h): 0.47 µM
Cc1ccc(C2Oc3ccccc3C=C2[N+](=O)[O-])cc1 (stereo not drawn) — IC50 (Leishmania tropica; parasite growth; THP-1; 72 h, intracellular, amastigote): 164 µg/mL
CNC(=S)NN=Cc1ccc(OC)cc1 — IC50 (Leishmania tropica; parasite growth; J774.A1; 72 h, intracellular, amastigote): 22.7 µM
